ChEMBL document CHEMBL2434858, “Synthesis and allosteric modulation of the dopamine receptor by peptide analogs of L-prolyl-L-leucyl-glycinamide (PLG) modified in the L-proline or L-proline and L-leucine scaffolds” (Eur J Med Chem, 2013)
The source made the active and inactive calls. The calls are words filed in the database; no cut-off is given here. Residues, ends and D or L forms follow the SMILES beside them.

Tests used:
[1] = target: D(2) dopamine receptor (Homo sapiens) (UniProt P14416); assay: Positive allosteric modulation of human dopamine D2S receptor expressed in CHO cell membranes assessed as stimulation of [3H]-NPA binding at 1 to 10 uM after 60 mins by beta scintillation counting analysis
Outline: (§1)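 Membranes from confluent CHO cells stably expressing human D2S, homogenized and spun at 48,400 g. Membranes were incubated with 0.25 nM [3H]NPA plus compound (eight concentrations) for 60 min at 25 °C in 50 mM Tris-HCl pH 7.4, 120 mM NaCl, 5 mM KCl, 4 mM MgCl2, 1 mM EDTA. Nonspecific binding was defined with (+)-butaclamol. Samples were filtered through PEI-treated filters. Result is % increase of specific binding over compound-free control; duplicates, three experiments, ANOVA.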

[2] = target: D(2) dopamine receptor (Homo sapiens) (UniProt P14416); assay: Positive allosteric modulation of human dopamine D2S receptor expressed in CHO cell membranes assessed as stimulation of [3H]-NPA binding at 10^-12 to 10^-9 M after 60 mins by beta scintillation counting analysis; outline: as §1
[3] = target: D(2) dopamine receptor (Homo sapiens) (UniProt P14416); assay: Positive allosteric modulation of human dopamine D2S receptor expressed in CHO cell membranes assessed as stimulation of [3H]-NPA binding at 10^-8 to 10^-4 M after 60 mins by beta scintillation counting analysis; outline: as §1

Sequence of D(2) dopamine receptor (Homo sapiens) (P14416 whole entry): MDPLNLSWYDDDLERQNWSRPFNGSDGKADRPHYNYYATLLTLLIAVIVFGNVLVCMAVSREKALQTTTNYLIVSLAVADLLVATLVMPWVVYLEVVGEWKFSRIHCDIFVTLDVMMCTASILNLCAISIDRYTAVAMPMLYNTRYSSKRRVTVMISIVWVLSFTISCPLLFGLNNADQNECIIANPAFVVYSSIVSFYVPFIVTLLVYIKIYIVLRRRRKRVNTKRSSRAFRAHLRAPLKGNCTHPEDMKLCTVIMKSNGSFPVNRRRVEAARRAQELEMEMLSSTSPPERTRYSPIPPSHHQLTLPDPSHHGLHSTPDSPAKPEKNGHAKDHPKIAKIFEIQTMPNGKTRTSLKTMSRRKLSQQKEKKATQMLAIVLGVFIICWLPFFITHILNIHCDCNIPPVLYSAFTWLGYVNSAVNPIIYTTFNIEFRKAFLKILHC

SMILES | Activity [1] | Activity [2] | Activity [3]
CC(C)C[C@H](NC(=O)[C@@H]1N[C@@H](CN=[N+]=[N-])C[C@H]1CN=[N+]=[N-])C(=O)NCC(N)=O | Active |  | 
COC(=O)CNC(=O)[C@H](CC(C)C)NC(=O)[C@H]1N[C@H](CN=[N+]=[N-])C[C@@H]1CN=[N+]=[N-] | Active |  | 
CC(C)[C@H](NC(=O)[C@@H]1N[C@@H](CN=[N+]=[N-])C[C@H]1CN=[N+]=[N-])C(=O)NCC(N)=O | Active |  | 
COC(=O)CNC(=O)[C@H](CC(C)C)NC(=O)[C@@H]1N[C@@H](CN=[N+]=[N-])C[C@H]1CN=[N+]=[N-] | Active |  | 
CC(C)[C@H](NC(=O)[C@@H]1N[C@@H](CN=[N+]=[N-])C[C@H]1CN=[N+]=[N-])C(=O)NCC(=O)O | Active |  | 
CC(C)[C@H](NC(=O)[C@H]1N[C@H](CN=[N+]=[N-])C[C@@H]1CN=[N+]=[N-])C(=O)NCC(N)=O |  | Active | inactive
CC(C)C[C@H](NC(=O)[C@H]1N[C@H](CN=[N+]=[N-])C[C@@H]1CN=[N+]=[N-])C(=O)NCC(N)=O | Active |  | 
COC(=O)CNC(=O)[C@@H](NC(=O)[C@@H]1N[C@@H](CN=[N+]=[N-])C[C@H]1CN=[N+]=[N-])C(C)C | Active |  | 
CC(C)[C@H](NC(=O)[C@H]1N[C@H](CN=[N+]=[N-])C[C@@H]1CN=[N+]=[N-])C(=O)NCC(=O)O |  | Active | inactive
CC(C)C[C@H](NC(=O)[C@@H]1CCCN1)C(=O)NCC(N)=O (H-Pro-Leu-Gly-NH2) |  | Active | inactive
COC(=O)CNC(=O)[C@@H](NC(=O)[C@H]1N[C@H](CN=[N+]=[N-])C[C@@H]1CN=[N+]=[N-])C(C)C | Active |  | 
CC(C)C[C@H](NC(=O)[C@@H]1N[C@@H](CN=[N+]=[N-])C[C@H]1CN=[N+]=[N-])C(=O)NCC(=O)O | Active |  | 
